According to ChEMBL document CHEMBL3352814, “Design, synthesis and biological evaluation of biphenylamide derivatives as Hsp90 C-terminal inhibitors” (Eur J Med Chem, 2015):
The source made the active and inactive calls. The rule behind the calls is not given here.

Key:
MCF7 = assay: Antiproliferative activity against human MCF7 cells after 72 hrs by MTS/PMS assay; assay type: functional, cell-based; details: MCF7, 72 h
Summary of the method: (§1)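 Cells kept in 1:1 Advanced DMEM/F12 with non-essential amino acids, 2 mM L-glutamine, penicillin/streptomycin and 10% FBS at 37 °C, 5% CO2. Seeded 2000 cells/well, attached overnight, then given compound at varying concentrations in DMSO (1% final) for 72 h. Viable cells read by MTS/PMS. Normalised to 1% DMSO wells as 100% proliferation. IC50 from separate experiments run in triplicate.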

[1] = target: T1, Heat shock protein HSP90 (Homo sapiens) (UniProt P07900+P08238); assay: Inhibition of HSP90 in human MCF7 cells assessed as induction of Raf protein degradation at 0.1 to 5 uM after 24 hrs by Western blotting method; assay type: cell-based
Summary of the method: (§2)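 MCF-7 cells, grown as for proliferation, treated 24 h with compound in DMSO (1% final). Geldanamycin 0.5 μM and DMSO served as controls. Lysis in cold RIPA with 1 mM PMSF, 2 mM orthovanadate and protease inhibitors, 1 h on ice, then cleared at 14000g, 10 min, 4 °C. BCA protein assay; 20 μg protein run reducing, blotted to nitrocellulose, probed with client antibodies, HRP chemiluminescence. High and low doses were 5-fold and 0.5-fold the antiproliferative value.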

[2] = target: T1, Heat shock protein HSP90 (Homo sapiens); assay: Inhibition of HSP90 in human MCF7 cells assessed as induction of Her2 protein degradation at 0.5 times antiproliferative IC50 level after 24 hrs by Western blotting method; assay type: cell-based; summary of the method: as §2
[3] = target: T1, Heat shock protein HSP90 (Homo sapiens); assay: Inhibition of HSP90 in human MCF7 cells assessed as induction of Raf protein degradation at 0.5 times antiproliferative IC50 level after 24 hrs by Western blotting method; assay type: cell-based; summary of the method: as §2
[4] = target: T1, Heat shock protein HSP90 (Homo sapiens); assay: Inhibition of HSP90 in human MCF7 cells assessed as induction of Her2 protein degradation at 0.1 to 5 uM after 24 hrs by Western blotting method; assay type: cell-based; summary of the method: as §2
[5] = target: T1, Heat shock protein HSP90 (Homo sapiens); assay: Inhibition of HSP90 in human MCF7 cells assessed as induction of Akt protein degradation at 0.5 times antiproliferative IC50 level after 24 hrs by Western blotting method; assay type: cell-based; summary of the method: as §2
[6] = Antiproliferative activity against human SKBR3 cells after 72 hrs by MTS/PMS assay; assay type: functional, cell-based; details: SK-BR-3, 72 h; summary of the method: as §1
[7] = target: T1, Heat shock protein HSP90 (Homo sapiens); assay: Inhibition of HSP90 in human MCF7 cells assessed as induction of Akt protein degradation at 0.1 to 5 uM after 24 hrs by Western blotting method; assay type: cell-based; summary of the method: as §2
[8] = target: T1, Heat shock protein HSP90 (Homo sapiens); assay: Inhibition of HSP90 in human MCF7 cells assessed as induction of Raf protein degradation at 0.5 to 5 times antiproliferative IC50 level after 24 hrs by Western blotting method; assay type: cell-based; summary of the method: as §2
[9] = target: T1, Heat shock protein HSP90 (Homo sapiens); assay: Inhibition of HSP90 in human MCF7 cells assessed as induction of Akt protein degradation at 0.5 to 5 times antiproliferative IC50 level after 24 hrs by Western blotting method; assay type: cell-based; summary of the method: as §2
[10] = target: T1, Heat shock protein HSP90 (Homo sapiens); assay: Inhibition of HSP90 in human MCF7 cells assessed as induction of Her2 protein degradation at 0.5 to 5 times antiproliferative IC50 level after 24 hrs by Western blotting method; assay type: cell-based; summary of the method: as §2

Compound | IC50 (MCF7) [nM] | inhibition [1] | inhibition [2] | inhibition [3] | inhibition [4] | inhibition [5] | IC50 [6] [nM] | inhibition [7] | inhibition [8] | inhibition [9] | inhibition [10]
COc1ccc(C(=O)Nc2ccc(-c3ccc(OC4CCN(C)CC4)cc3)cc2)cc1-c1ccc(OC(C)=O)cc1 | 640 | Dose-dependent effect | Active | Active | Dose-dependent effect | Active | 140 | Dose-dependent effect |  |  | 
COc1cccc(-c2cc(C(=O)Nc3cccc(-c4cccc(OC5CCN(C)CC5)c4)c3)ccc2OC)c1 | 2000 |  | Active | Active |  | Active | 1620 |  |  |  | 
CN1CCC(Oc2ccc(-c3ccc(NC(=O)c4cccc5ccccc45)cc3)cc2)CC1 | 490 |  |  |  |  |  | 350 |  | Active | Active | Active
COc1cccc(-c2cc(C(=O)Nc3ccc(-c4ccc(OC5CCN(C)CC5)cc4)cc3)ccc2OC)c1 | 710 |  | Active | Active |  | Active | 470 |  |  |  | 
COc1ccc(C(=O)Nc2ccc(-c3ccc(OC4CCN(C)CC4)cc3)cc2)cc1-c1ccccc1 | 840 |  | Active | Active |  | Active | 510 |  |  |  | 
CC(C)=CCc1cc(C(=O)Nc2ccc(-c3ccc(OC4CCN(C)CC4)cc3)cc2)ccc1O | 1850 |  | Active | Active |  | Active | 2270 |  |  |  | 
CN1CCC(Oc2ccc(-c3ccc(NC(=O)c4ccc(I)cc4)cc3)cc2)CC1 | 580 |  |  |  |  |  | 310 |  | inactive | inactive | inactive
CC(C)=CCc1cc(C(=O)Nc2cccc(-c3cccc(OC4CCN(C)CC4)c3)c2)ccc1O | 1170 |  | Active | Active |  | Active | 2790 |  |  |  | 
CN1CCC(Oc2ccc(-c3ccc(NC(=O)c4cccc(-c5ccccc5)c4)cc3)cc2)CC1 | 1150 |  |  |  |  |  | 730 |  | Active | Active | Active
CN1CCC(Oc2ccc(-c3ccc(NC(=O)c4ccc5ccccc5c4)cc3)cc2)CC1 | 580 |  |  |  |  |  | 220 |  | Active | Active | Active
CN1CCC(Oc2ccc(-c3ccc(NC(=O)c4ccc(Cl)cc4)cc3)cc2)CC1 | 520 |  |  |  |  |  | 570 |  | inactive | inactive | inactive
COc1ccc(C(=O)Nc2ccc(-c3ccc(OC4CCN(C)CC4)cc3)cc2)cc1-c1cccc(Cl)c1 | 320 |  | Active | Active |  | Active | 330 |  |  |  | 
